Assay [1] has as its target T1, D(2) dopamine receptor (Homo sapiens, UniProt P14416). Nature of the assay: Antagonist activity at D2 receptor (unknown origin) expressed in Flp-In TREx 293 cells coexpressing chimeric Gqi5 protein assessed as calcium accumulation by Fluo-8AM dye based fluorescence analysis. The assay is classed as functional, cell-based.
The subject of a further assay is CHO. The assay is described as follows: Ratio of AC50 for ProLink-tagged D3 receptor (unknown origin) expressed in CHO cells to AC50 for ProLink-tagged D2 receptor (unknown origin) expressed in CHO cells by beta-arrestin assay. Format: cell-based. The settings on record: Homo sapiens.
Assay [2] has as its target T1, D(2) dopamine receptor. The assay is described as follows: Antagonist activity at ProLink-tagged D2 receptor (unknown origin) expressed in CHO cells assessed as inhibition of dopamine-stimulated beta-arrestin binding treated for 90 mins prior to dopamine challenge by PathHunter DiscoveRx assay. The assay is classed as cell-based.
Assay [3] addresses T1, D(2) dopamine receptor. The assay is described as follows: Displacement of [3H]methylspiperone from human D2L receptor expressed in HEK cell membrane after 90 mins by scintillation counting analysis. Format: cell membranes, HEK293.
For assay [4], the target named is T2, D(3) dopamine receptor (Homo sapiens, UniProt P35462). The assay is described as follows: Antagonist activity at ProLink-tagged D3 receptor (unknown origin) expressed in CHO cells assessed as inhibition of dopamine-stimulated beta-arrestin binding treated for 90 mins prior to dopamine challenge by PathHunter DiscoveRx assay. The assay is classed as cell-based.
T2 sequence (P35462 whole entry): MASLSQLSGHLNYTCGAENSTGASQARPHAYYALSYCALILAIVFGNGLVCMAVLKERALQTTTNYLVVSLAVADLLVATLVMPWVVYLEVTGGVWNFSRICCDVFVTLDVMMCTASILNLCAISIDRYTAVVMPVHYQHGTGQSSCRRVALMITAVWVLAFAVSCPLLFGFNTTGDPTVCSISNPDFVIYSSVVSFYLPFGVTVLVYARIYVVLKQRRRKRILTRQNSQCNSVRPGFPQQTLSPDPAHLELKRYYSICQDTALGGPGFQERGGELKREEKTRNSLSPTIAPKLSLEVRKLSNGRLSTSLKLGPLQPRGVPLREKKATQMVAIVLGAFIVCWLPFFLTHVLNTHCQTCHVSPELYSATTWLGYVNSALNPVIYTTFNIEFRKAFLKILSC

Assay [5] has as its target T2, D(3) dopamine receptor. Nature of the assay: Displacement of [3H]methylspiperone from human D3 receptor expressed in HEK293 cell membrane after 90 mins by scintillation counting analysis. Format: cell membranes.
Another assay deals with HEK293. The assay is described as follows: Ratio of Ki for human D3 receptor expressed in HEK293 cell membrane to Ki for human D2L receptor expressed in HEK cell membrane. Format: cell-based. The procedure, abridged: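 Competition binding with [3H]methylspiperone on membranes from stable HEK cells. […] Incubation 90 min at room temperature in EBSS with sodium metabisulfite, nonspecific binding with 4 µM (+)-butaclamol, then GF/C filtration and scintillation counting. Ki from IC50 via Cheng–Prusoff.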

A value given as a limit tells only on which side of the number the result lay.

T1 sequence (P14416 whole entry): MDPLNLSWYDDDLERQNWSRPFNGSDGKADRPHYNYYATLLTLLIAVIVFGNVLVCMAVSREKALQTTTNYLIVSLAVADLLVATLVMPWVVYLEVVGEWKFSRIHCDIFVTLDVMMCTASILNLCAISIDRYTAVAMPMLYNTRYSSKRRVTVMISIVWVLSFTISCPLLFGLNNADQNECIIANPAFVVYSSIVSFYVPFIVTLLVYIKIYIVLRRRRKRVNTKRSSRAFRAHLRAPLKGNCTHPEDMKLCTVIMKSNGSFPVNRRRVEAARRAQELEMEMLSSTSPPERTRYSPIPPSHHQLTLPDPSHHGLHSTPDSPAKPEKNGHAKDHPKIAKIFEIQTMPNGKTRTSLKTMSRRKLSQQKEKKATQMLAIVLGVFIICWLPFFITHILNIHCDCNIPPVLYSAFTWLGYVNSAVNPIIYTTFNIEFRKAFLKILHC

As for `CCN1C(=O)c2ccccc2[S+]([O-])c2ccc(C(=O)Nc3ccccc3)cc21` (racemic), the AC50 at D(2) dopamine receptor [1] came out at 887 nM.
For `CN1C(=O)c2ccccc2[S+]([O-])c2ccc(C(=O)NCc3cccnc3)cc21` (racemic), the concentration at half-maximal activity (AC50) at D(2) dopamine receptor [1] was found to be 281 nM.
Regarding `CCN1C(=O)c2ccccc2[S+]([O-])c2ccc(C(=O)OCc3ccc(OC)cc3)cc21` (racemic), at D(2) dopamine receptor [1], the AC50 was more than 77000 nM.
For `CN1C(=O)c2ccccc2[S@+]([O-])c2ccc(C(=O)NCc3ccc(Br)cc3)cc21`, the results for the AC50 at D(2) dopamine receptor [1], at D(2) dopamine receptor [2] and on D(3) dopamine receptor [4] were 89 nM, 1020 nM and 4570 nM, respectively. Moreover, in the assay with CHO, the Ratio worked out at 4.5. The results for the inhibitory constant (Ki) at D(2) dopamine receptor [3] and on D(3) dopamine receptor [5] were 240 nM and 370 nM, respectively. The Ratio Ki with HEK293 was determined as 1.5.
In the case of `CN1C(=O)c2ccccc2[S+]([O-])c2ccc(C(=O)NCc3cccc(Cl)c3)cc21` (racemic), the concentration at half-maximal activity (AC50) on D(2) dopamine receptor [1] stood at 281 nM.
With `CN1C(=O)c2ccccc2[S@+]([O-])c2ccc(C(=O)NCc3cccnc3)cc21`, the AC50 at D(2) dopamine receptor [1] is 445 nM; at D(2) dopamine receptor [2] it was 2890 nM; at D(3) dopamine receptor [4], 14500 nM. In addition, the Ratio in the assay on CHO was 5. Further, the Ki at D(2) dopamine receptor [3] is 310 nM; at D(3) dopamine receptor [5], 21000 nM. Further, the Ratio Ki in the assay with HEK293 was 70.
As to `CCN1C(=O)c2ccccc2S(=O)(=O)c2ccc(C(=O)NCc3ccc(OC)cc3)cc21`, the AC50 at D(2) dopamine receptor [1] was more than 77000 nM.
Regarding `CN1C(=O)c2ccccc2[S+]([O-])c2ccc(C(=O)NCCN3CCCCC3)cc21` (racemic), the AC50 at D(2) dopamine receptor [1] amounted to 112 nM.
As to `CCN1C(=O)c2ccccc2[S+]([O-])c2ccc(C(=O)Nc3ccc(OC)cc3)cc21` (racemic), the AC50 at D(2) dopamine receptor [1] amounted to 141 nM.
Turning to `CCN1C(=O)c2ccccc2[S+]([O-])c2ccc(C(=O)NCc3ccc(C(C)(C)C)cc3)cc21` (racemic), the AC50 at D(2) dopamine receptor [1] came out at 353 nM.
Same read-out and setting: under `CCN(Cc1ccccc1)C(=O)c1ccc2c(c1)N(CC)C(=O)c1ccccc1[S+]2[O-]` (racemic) stands 56000 nM; under `CCN1C(=O)c2ccccc2[S+]([O-])c2ccc(C(=O)NCc3ccc(C(F)(F)F)cc3)cc21` (racemic), 141 nM; under `CN1C(=O)c2ccccc2[S+]([O-])c2ccc(C(=O)Nc3ccccc3)cc21` (racemic), 1580 nM.
For `CCN1C(=O)c2ccccc2[S+]([O-])c2ccc(C(=O)NCc3ccccc3)cc21` (racemic), the AC50 on D(2) dopamine receptor [1] was found to be 445 nM.
On to `CCN1C(=O)c2ccccc2[S+]([O-])c2ccc(C(=O)NCc3ccc(C)cc3)cc21` (racemic), for which, on D(2) dopamine receptor [1], the AC50 was found to be 177 nM.
As to `CN1C(=O)c2ccccc2[S@+]([O-])c2ccc(C(=O)NCc3ccc(Cl)cc3)cc21`, the results for the AC50 on D(2) dopamine receptor [1], at D(2) dopamine receptor [2] and at D(3) dopamine receptor [4] were 280 nM, 2890 nM and 10200 nM, respectively. The Ratio with CHO came to 4.5.
With `CCN1C(=O)c2ccccc2[S+]([O-])c2ccc(C(=O)NCc3ccc(Cl)cc3)cc21` (racemic), the AC50 at D(2) dopamine receptor [1] came to 509 nM.
Still for that read-out and setting: under `CCCN1C(=O)c2ccccc2[S+]([O-])c2ccc(C(=O)NCc3ccc(OC)cc3)cc21` (racemic) stands 705 nM; under `CN1C(=O)c2ccccc2[S+]([O-])c2ccc(C(=O)NCc3ccc(Cl)cc3)cc21` (racemic), 141 nM.
Consider `CCN1C(=O)c2ccccc2[S+]([O-])c2ccc(NC(=O)Cc3ccc(OC)cc3)cc21` (racemic), for which the AC50 at D(2) dopamine receptor [1] is 705 nM.
`CN1C(=O)c2ccccc2[S+]([O-])c2ccc(C(=O)NCc3ccccc3)cc21` (racemic): on D(2) dopamine receptor [1], the AC50 stood at 223 nM.
For `CCN1C(=O)c2ccccc2Sc2ccc(C(=O)NCc3ccc(OC)cc3)cc21`, on D(2) dopamine receptor [1], the AC50 was 705 nM.
`COc1ccc(NC(=O)c2ccc3c(c2)N(C)C(=O)c2ccccc2[S+]3[O-])cc1` (racemic): the AC50 at D(2) dopamine receptor [1] worked out at 353 nM.
On to `CCN1C(=O)c2ccccc2[S+]([O-])c2ccc(C(=O)NCc3ccccc3OC)cc21` (racemic), for which the AC50 on D(2) dopamine receptor [1] was 4460 nM.
Turning to `CCN1C(=O)c2ccccc2[S+]([O-])c2ccc(C(=O)NC(C)c3ccccc3)cc21` (racemic), at D(2) dopamine receptor [1], the half-maximal activity concentration (AC50) came out at 560 nM.
Turning to `CCN1C(=O)c2ccccc2[S+]([O-])c2ccc(C(=O)NCc3ccc4c(c3)OCO4)cc21` (racemic), the AC50 on D(2) dopamine receptor [1] amounted to 353 nM.
On the same count and under the same terms, under `COc1ccc(CNC(=O)c2ccc3c(c2)NC(=O)c2ccccc2[S+]3[O-])cc1` (racemic) stands 887 nM.
On to `CCN1C(=O)c2ccccc2[S+]([O-])c2ccc(C(=O)NCc3cccc(OC)c3)cc21` (racemic), for which, at D(2) dopamine receptor [1], the AC50 came out at 112 nM.
On the same count and under the same terms, then `CN1C(=O)c2ccccc2[S+]([O-])c2ccc(C(=O)NCc3ccccn3)cc21` (racemic), with 11200 nM; and `CN1C(=O)c2ccccc2[S+]([O-])c2ccc(C(=O)NCc3ccc(Br)cc3)cc21` (racemic), with 71 nM; and `CCN1C(=O)c2ccccc2[S+]([O-])c2ccc(C(=O)NCc3ccc(S(C)(=O)=O)cc3)cc21` (racemic), with 353 nM.
With `COc1ccc(CNC(=O)c2ccc3c(c2)N(C)C(=O)c2ccccc2[S+]3[O-])cc1` (racemic), the AC50 on D(2) dopamine receptor [1] is 112 nM.
With `COc1ccc(CNC(=O)c2ccc3c(c2)N(Cc2ccccc2)C(=O)c2ccccc2[S+]3[O-])cc1` (racemic), the AC50 at D(2) dopamine receptor [1] was found to be 8870 nM.
Regarding `COc1ccc(CNC(=O)c2cccc(N3C(=O)c4ccccc4C3=O)c2)cc1`, the AC50 at D(2) dopamine receptor [1] was more than 77000 nM.
For `CN1C(=O)c2ccccc2[S@@+]([O-])c2ccc(C(=O)NCCc3cccs3)cc21`, the AC50 on D(2) dopamine receptor [1], on D(2) dopamine receptor [2] and at D(3) dopamine receptor [4] was more than 77000 nM in each case. The Ki at D(2) dopamine receptor [3] and at D(3) dopamine receptor [5] was more than 50000 nM in each case.
On to `COc1ccc(CNC(=O)c2ccc3c(c2)C(=O)c2ccccc2C3=O)cc1`, for which, at D(2) dopamine receptor [1], the AC50 is more than 77000 nM.
Same read-out and setting: then `CN(C)CCCNC(=O)c1ccc2c(c1)N(C)C(=O)c1ccccc1[S+]2[O-]` (racemic), with 560 nM; and `CCN1C(=O)c2ccccc2[S+]([O-])c2ccc(C(=O)NCc3ccc(SC)cc3)cc21` (racemic), with 223 nM; and `CCN1C(=O)c2ccccc2[S+]([O-])c2ccc(C(=O)NCc3ccc(C#N)cc3)cc21` (racemic), with 141 nM.
Turning to `CN1C(=O)c2ccccc2[S+]([O-])c2ccc(C(=O)NCCN3CCCC3)cc21` (racemic), at D(2) dopamine receptor [1], the AC50 came to 89 nM.
On the same count and under the same terms, under `CCN1C(=O)c2ccccc2[S+]([O-])c2ccc(NC(=O)Cc3ccc(F)cc3)cc21` (racemic) stands 223 nM; under `CN1C(=O)c2ccccc2[S+]([O-])c2ccc(C(=O)NCc3ccc(F)cc3)cc21` (racemic), 353 nM.
Regarding `CCN1C(=O)c2ccccc2[S+]([O-])c2ccc(C(=O)NCc3cc(OC)c(OC)c(OC)c3)cc21` (racemic), the AC50 at D(2) dopamine receptor [1] was found to be 1770 nM.
For `CCN1C(=O)c2ccccc2[S+]([O-])c2ccc(C(=O)N(C)Cc3ccc(OC)cc3)cc21` (racemic), at D(2) dopamine receptor [1], the AC50 is more than 77000 nM.
For the molecule `CCN1C(=O)c2ccccc2[S+]([O-])c2ccc(C(=O)NCCc3ccc(OC)cc3)cc21` (racemic), the AC50 on D(2) dopamine receptor [1] came to 353 nM.
Regarding `CN1C(=O)c2ccccc2[S+]([O-])c2ccc(C(=O)NCCc3cccs3)cc21` (racemic), the AC50 at D(2) dopamine receptor [1] amounted to 89 nM; on D(2) dopamine receptor [2], 913 nM; at D(3) dopamine receptor [4] it was 20400 nM. Moreover, the values for the Ki at D(2) dopamine receptor [3] and on D(3) dopamine receptor [5] were 190 nM and 9200 nM, respectively.
Regarding `CCN1C(=O)c2ccccc2[S+]([O-])c2ccc(C(=O)NCc3ccc(F)cc3)cc21` (racemic), the AC50 at D(2) dopamine receptor [1] was 89 nM.

The values above are taken from ChEMBL document CHEMBL3232915, “Discovery, optimization, and characterization of novel D2 dopamine receptor selective antagonists” (J Med Chem, 2014).
